Each block holds one compound with its values, some of them ahead of it.
Tests used:
[1] = tested on: Neutrophil; assay: Inhibition of FMLP/CB-stimulated superoxide anion generation in human neutrophils treated for 5 mins before FMLP and CB challenge for 10 mins and 3 mins respectively by spectrophotometer analysis; format: functional, cell-based
In short: (§1)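 Human neutrophils in Ca2+-free HBSS pH 7.4 plus 0.5 mg/ml ferricytochrome c and 1 mM Ca2+. Equilibrated 37 °C 2 min, drug 5 min, cytochalasin B (1 µg/ml) 3 min, then 100 nM FMLP 10 min. SOD-inhibitable ferricytochrome c reduction followed at 550 nm with stirring. Mean ± S.E.M., n = 3–4; IC50 = 50% inhibition.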

[2] = tested on: RAW264.7; assay: Cytotoxicity against mouse RAW264.7 cells assessed as cell viability after 4 hrs by MTT assay; format: cell-based; details: RAW264.7, 4 h
In short: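 RAW 264.7 macrophages (ATCC) grown in DMEM with 10% heat-inactivated FCS and penicillin/streptomycin at 37 °C, 5% CO2, in 96-well plates. Cells incubated with MTT (5 mg mL-1) for 4 h at 37 °C. Formazan dissolved in acid-SDS. Viability taken from mitochondria-dependent MTT reduction.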

[3] = tested on: RAW264.7; assay: Inhibition of LPS/IFNgamma-induced NO production in mouse RAW264.7 cells after 24 hrs by Griess reagent method; format: functional, cell-based; details: RAW264.7, 24 h
In short: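 RAW 264.7 cells grown to confluence in 96-well plates (~200,000 cells/well), then given fresh medium with LPS (1 µg mL-1) plus IFN-γ (50 U mL-1); compounds added together with stimulus. Nitrite in medium read at 24 h: Griess reagent (1% sulfanilamide, 0.1% naphthylenediamine, 5% phosphoric acid), OD550, against sodium nitrite standards made in medium. IC50 = 50% inhibition.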

[4] = tested on: Neutrophil; assay: Inhibition of FLMP-stimulated Ca2+ mobilization in human neutrophils assessed as maximum intracellular Ca2+ concentration at 10 uM treated for 5 mins before stimulation by fluo-3 AM-based spectrofluorometry; format: functional
In short: (§2)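 Human neutrophils (dextran sedimentation, Ficoll Hypaque, hypotonic erythrocyte lysis; >98% viable) loaded with 2 µM fluo-3 AM, 37 °C, 45 min, washed, 3×10^6 cells/ml in Ca2+-free HBSS. Stimulated with 0.1 µM FMLP with 1 mM Ca2+, 37 °C, stirring; ex 488/em 520 nm. [Ca2+]i = Kd[(F−Fmin)/(Fmax−F)], Fmax with 0.05% Triton X-100, Fmin with 20 mM EGTA. Mean ± SEM.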

[5] = tested on: Neutrophil; assay: Inhibition of FMLP/CB-stimulated elastase release in human neutrophils treated for 5 mins before FMLP/CB challenge using MeO-Suc-Ala-Ala-Pro-Val-p-nitroanilide as a substrate; format: functional, cell-based
In short: (§3)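 Human neutrophils (6×10^5/ml) with 100 µM MeO-Suc-Ala-Ala-Pro-Val-p-nitroanilide, equilibrated 37 °C 2 min, drug 5 min, then activated by 100 nM FMLP plus 0.5 µg/ml cytochalasin B. Absorbance at 405 nm monitored continuously. Expressed as % of release in drug-free FMLP/CB control. Mean ± S.E.M., n = 3–4; IC50 = 50% inhibition.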

[6] = tested on: Neutrophil; assay: Inhibition of FLMP-stimulated Ca2+ mobilization in human neutrophils assessed as time required to decrease half of Ca2+ at 10 uM treated for 5 mins before FLMP challenge by fluo-3 AM-based spectrofluorometry; format: functional, cell-based; in short: as §2
[7] = tested on: Neutrophil; assay: Inhibition of FMLP/CB-stimulated elastase release in human neutrophils at 30 uM treated for 5 mins before FMLP/CB challenge using MeO-Suc-Ala-Ala-Pro-Val-p-nitroanilide as a substrate relative to control; format: functional; in short: as §3
[8] = tested on: Neutrophil; assay: Inhibition of FMLP/CB-stimulated superoxide anion generation in human neutrophils at 30 uM treated for 5 mins before FMLP and CB challenge for 10 mins and 3 mins respectively by spectrophotometer analysis relative to control; format: functional; in short: as §1

SMILES: CC(C)Oc1ccc(C(=O)/C=C/c2cccs2)c(O)c1CN1CCOCC1
IC50 [1]: 3.39 µM | IC50 [2]: 34 µM | IC50 [3]: 2.21 µM

SMILES: O=C(/C=C/c1cccs1)c1cccc(O)c1CN1CCOCC1
IC50 [1]: 10.5 µM | IC50 [5]: 24.3 µM | IC50 [2]: 12.7 µM | IC50 [3]: 2.49 µM

SMILES: O=S(=O)(F)Cc1ccccc1 [PHENYLMETHYLSULFONYLFLUORIDE]
IC50 [5]: 95 µM

SMILES: O=C(/C=C/c1cccs1)c1ccc(O)c(CN2CCOCC2)c1
IC50 [1]: 25.4 µM | inhibition at 30 µM [7]: 19.3% | IC50 [2]: 6830 µM | IC50 [3]: 0.47 µM

SMILES: Cc1ccsc1/C=C/C(=O)c1cccc(O)c1CN1CCOCC1
IC50 [1]: 9.6 µM | IC50 [5]: 18.6 µM | IC50 [2]: 182 µM | IC50 [3]: 3.39 µM

SMILES: COc1ccc(/C=C/C(=O)c2cccnc2)c(CN2CCCCC2)c1O
IC50 [1]: 13 µM | IC50 [5]: 20.1 µM

SMILES: COc1ccc(/C=C/C(=O)c2ccco2)c(CN2CCCCC2)c1O
IC50 [1]: 4.18 µM

SMILES: COc1ccc(/C=C/C(=O)c2ccc(C)cc2)c(CN2CCOCC2)c1O
IC50 [1]: 2.76 µM | IC50 [5]: 6.97 µM

SMILES: O=C(/C=C/c1ccccn1)c1ccc(O)c(CN2CCOCC2)c1O
IC50 [1]: 12.6 µM | IC50 [5]: 21.2 µM | IC50 [2]: 11.4 µM | IC50 [3]: 1.73 µM

SMILES: Cc1ccc(/C=C/C(=O)c2ccc(O)c(CN3CCOCC3)c2)o1
IC50 [1]: 25.6 µM | IC50 [2]: 0.006 µM | IC50 [3]: 1.28 µM

SMILES: Cc1ccsc1/C=C/C(=O)c1ccc(O)c(CN2CCOCC2)c1
IC50 [1]: 16.4 µM | IC50 [5]: 18.2 µM | IC50 [3]: 1.39 µM

SMILES: COc1ccc(/C=C/C(=O)c2cccc(C)c2)c(CN2CCOCC2)c1O
IC50 [1]: 3.16 µM | IC50 [5]: 2.95 µM

SMILES: COc1ccccc1OC(=O)CNC(=O)Cc1ccc(C(=O)c2ccc(C)cc2)n1C [AMTOLMETIN GUACIL]
IC50 [3]: 51.3 µM

SMILES: O=C(/C=C/c1ccccc1)c1cccc(O)c1CN1CCOCC1
IC50 [1]: 2.81 µM | IC50 [5]: 5.19 µM | IC50 [2]: 9.95 µM | IC50 [3]: 2.3 µM

SMILES: O=C(/C=C/c1ccncc1)c1ccc(O)c(CN2CCOCC2)c1
IC50 [1]: 8.85 µM | IC50 [5]: 13.7 µM | IC50 [2]: 111 µM | IC50 [3]: 4.14 µM

SMILES: CC(C)=CCOc1ccc(C(=O)/C=C/c2sccc2C)c(O)c1CN1CCOCC1
inhibition at 30 µM [8]: 21.5% | IC50 [2]: 11 µM | IC50 [3]: 0.93 µM

SMILES: O=C(/C=C/c1ccccn1)c1ccc(CN2CCOCC2)c(O)c1CN1CCOCC1
IC50 [1]: 1.66 µM | IC50 [5]: 1.44 µM | IC50 [2]: 24.3 µM | IC50 [3]: 0.018 µM

SMILES: O=C(/C=C/c1ccccn1)c1cc(CN2CCOCC2)c(O)c(CN2CCOCC2)c1
IC50 [1]: 14.8 µM | IC50 [5]: 18.9 µM | IC50 [2]: 190 µM | IC50 [3]: 2.52 µM

SMILES: O=C(/C=C/c1ccco1)c1ccc(O)c(CN2CCOCC2)c1
Activity [4]: 276.51 nM | inhibition at 30 µM [8]: 27.4% | T1/2 [6]: 28.1 s | IC50 [2]: 10 µM | IC50 [3]: 0.16 µM

SMILES: Cc1ccsc1/C=C/C(=O)c1cc(CN2CCOCC2)c(O)c(CN2CCOCC2)c1
inhibition at 30 µM [8]: 33.8% | inhibition at 30 µM [7]: 15.4% | IC50 [2]: 56.9 µM | IC50 [3]: 0.44 µM

SMILES: O=C(/C=C/c1ccco1)c1cccc(O)c1CN1CCOCC1
IC50 [1]: 18.2 µM | inhibition at 30 µM [7]: 39.7% | IC50 [2]: 17.2 µM | IC50 [3]: 2.5 µM

SMILES: c1ccc2c(c1)[I+]c1ccccc1-2 [DIPHENYLENEIODONIUM]
IC50 [1]: 1.02 µM

SMILES: COc1ccc(/C=C/C(=O)c2cccs2)c(CN2CCCCC2)c1O
IC50 [1]: 8.32 µM

SMILES: O=C(/C=C/c1ccccc1)c1ccc(O)c(CN2CCOCC2)c1
IC50 [1]: 16.6 µM | inhibition at 30 µM [7]: 9.32% | IC50 [2]: 35 µM | IC50 [3]: 15.6 µM

Now from value to compound, other results behind:

IC50 [1]: 0.68 µM | IC50 [5]: 0.95 µM | IC50 [3]: 1.73 µM
SMILES: COc1ccc(C(=O)/C=C/c2ccccn2)c(O)c1CN1CCOCC1
Activity [4]: 208.65 nM | T1/2 [6]: 8.43 s | IC50 [2]: 10.8 µM

IC50 [1]: 15.8 µM | IC50 [3]: 6.06 µM
SMILES: COc1cc(O)c(C(=O)/C=C/c2ccco2)cc1CN1CCOCC1
inhibition at 30 µM [7]: 17.9% | IC50 [2]: 1440 µM

IC50 [1]: 2.86 µM | IC50 [3]: 0.2 µM
SMILES: COc1cc(O)c(C(=O)/C=C/c2ccccc2)cc1CN1CCOCC1
IC50 [2]: 0.19 µM

IC50 [1]: 2.65 µM | IC50 [5]: 4.52 µM | IC50 [3]: 11.8 µM
SMILES: COc1cc(O)c(C(=O)/C=C/c2cccnc2)cc1CN1CCOCC1
IC50 [2]: 2810 µM

IC50 [1]: 23.5 µM | IC50 [3]: 0.82 µM
SMILES: O=C(/C=C/c1cccnc1)c1ccc(O)c(CN2CCOCC2)c1
inhibition at 30 µM [7]: 20.4% | IC50 [2]: 53.2 µM

IC50 [1]: 15.2 µM | IC50 [5]: 20.9 µM | IC50 [3]: 3.41 µM
SMILES: O=C(/C=C/c1ccccn1)c1ccc(O)c(CN2CCOCC2)c1
IC50 [2]: 6.56 µM

IC50 [1]: 5.77 µM | IC50 [3]: 3.35 µM
SMILES: COc1ccc(/C=C/C(=O)c2cc(CN3CCOCC3)c(OC)cc2O)cc1
IC50 [2]: 1860 µM

IC50 [1]: 10.2 µM | IC50 [3]: 3.61 µM
SMILES: COc1cc(O)c(C(=O)/C=C/c2cccs2)cc1CN1CCOCC1
IC50 [2]: 148 µM

IC50 [1]: 2.42 µM | IC50 [5]: 3.48 µM | IC50 [3]: 15.4 µM
SMILES: CCOc1cc(O)c(C(=O)/C=C/c2cccnc2)cc1CN1CCOCC1
IC50 [2]: 4.46 µM

IC50 [3]: 16.5 µM
SMILES: CCOc1cc(O)c(C(=O)/C=C/c2ccco2)cc1CN1CCOCC1
inhibition at 30 µM [8]: 39.9% | IC50 [2]: 16.9 µM

IC50 [1]: 19.4 µM | IC50 [3]: 0.23 µM
SMILES: CC(C)Oc1cc(O)c(C(=O)/C=C/c2cccs2)cc1CN1CCOCC1
IC50 [2]: 47.7 µM

IC50 [1]: 19.9 µM | IC50 [3]: 8.13 µM
SMILES: CCOc1cc(O)c(C(=O)/C=C/c2sccc2C)cc1CN1CCOCC1
IC50 [2]: 2060 µM

IC50 [1]: 2.63 µM | IC50 [5]: 2.47 µM | IC50 [3]: 0.72 µM
SMILES: O=C(/C=C/c1ccccn1)c1ccc(CN2CCOCC2)c(O)c1
IC50 [2]: 78 µM

IC50 [1]: 19.9 µM | IC50 [3]: 10.5 µM
SMILES: CCOc1cc(O)c(C(=O)/C=C/c2ccc(C)o2)cc1CN1CCOCC1
IC50 [2]: 91.3 µM

IC50 [1]: 5.96 µM | IC50 [5]: 6.66 µM | IC50 [3]: 0.23 µM
SMILES: O=C(/C=C/c1cccnc1)c1ccc(CN2CCOCC2)c(O)c1

IC50 [1]: 3.35 µM | IC50 [3]: 0.29 µM
SMILES: CCOc1cc(O)c(C(=O)/C=C/c2ccccc2)cc1CN1CCOCC1
IC50 [2]: 1.6 µM

IC50 [1]: 0.89 µM | IC50 [5]: 1.24 µM | IC50 [3]: 15.1 µM
SMILES: CCOc1cc(O)c(C(=O)/C=C/c2ccccn2)cc1CN1CCOCC1
IC50 [2]: 0.18 µM

IC50 [1]: 1.6 µM | IC50 [5]: 2.28 µM | IC50 [3]: 0.055 µM
SMILES: O=C(/C=C/c1ccncc1)c1ccc(CN2CCOCC2)c(O)c1
IC50 [2]: 110 µM
